hiPSC survival: increases survival of single human iPS cells; survival enhancement, % at 20 µM; AID 602274; hiPSC single-cell survival, ATPlite luminescence; 100% = ROCK inhibitor wells, 0% = DMSO; 360,000 compounds, 0.044% hits; in the data active means survival enhancement above about 18%;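 further: cells exposed to compounds for 16 hours before the ATP read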
Exocytosis inh: lytic granule exocytosis inhibition; TALL-104 LAMP-1 surface exposure, flow cytometry; cells stimulated with thapsigargin and PMA; inhibition, % at 10 µM; 360,000 compounds, 0.66% hits;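 active means inhibition above about 55%, limit read from the data; inconclusive means no clear call, values can overlap the other calls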
Tb MetRS inh: Trypanosoma brucei MetRS inhibition | purified T. brucei MetRS, ATP depletion, Kinase-Glo luminescence | inhibition, % at 11.9 µM | 360,000 compounds, 0.4% hits | AID 624268;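 active means inhibition above a per-plate cutoff of the control wells' mean inhibition plus 3 SD, cut at about 5.5% in these data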;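 further: 0% = DMSO wells median and 100% = median of wells with control inhibitor compound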
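Dosing: 11.9 µM compound single dose, 0.9% DMSO; Assay system: purified T. brucei MetRS enzyme; Measured by: Kinase-Glo luciferase luminescence reporting remaining unconsumed ATP; Schedule: 15 min plus 2 h at 25 °C.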
ABCB6 inh MLPCN: blocks the human ABCB6 transporter | K562-ABCB6 porphyrin accumulation, flow cytometry, 1 h; hits give low values | Q9NP58 | 360,000 compounds, 0.19% hits | fluorescence ratio to DMSO, % at 10 µM;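 active means fluorescence ratio to DMSO below 75%, the collection mean minus 3 SD; inconclusive means too few cells collected in the well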;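 further: signal is porphyrin accumulated inside mitochondria; 100% equals median channel fluorescence of DMSO control wells; lower ratio means ABCB6 inhibition with less porphyrin fluorescence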
Target sequence (Q9NP58 whole entry, looked up): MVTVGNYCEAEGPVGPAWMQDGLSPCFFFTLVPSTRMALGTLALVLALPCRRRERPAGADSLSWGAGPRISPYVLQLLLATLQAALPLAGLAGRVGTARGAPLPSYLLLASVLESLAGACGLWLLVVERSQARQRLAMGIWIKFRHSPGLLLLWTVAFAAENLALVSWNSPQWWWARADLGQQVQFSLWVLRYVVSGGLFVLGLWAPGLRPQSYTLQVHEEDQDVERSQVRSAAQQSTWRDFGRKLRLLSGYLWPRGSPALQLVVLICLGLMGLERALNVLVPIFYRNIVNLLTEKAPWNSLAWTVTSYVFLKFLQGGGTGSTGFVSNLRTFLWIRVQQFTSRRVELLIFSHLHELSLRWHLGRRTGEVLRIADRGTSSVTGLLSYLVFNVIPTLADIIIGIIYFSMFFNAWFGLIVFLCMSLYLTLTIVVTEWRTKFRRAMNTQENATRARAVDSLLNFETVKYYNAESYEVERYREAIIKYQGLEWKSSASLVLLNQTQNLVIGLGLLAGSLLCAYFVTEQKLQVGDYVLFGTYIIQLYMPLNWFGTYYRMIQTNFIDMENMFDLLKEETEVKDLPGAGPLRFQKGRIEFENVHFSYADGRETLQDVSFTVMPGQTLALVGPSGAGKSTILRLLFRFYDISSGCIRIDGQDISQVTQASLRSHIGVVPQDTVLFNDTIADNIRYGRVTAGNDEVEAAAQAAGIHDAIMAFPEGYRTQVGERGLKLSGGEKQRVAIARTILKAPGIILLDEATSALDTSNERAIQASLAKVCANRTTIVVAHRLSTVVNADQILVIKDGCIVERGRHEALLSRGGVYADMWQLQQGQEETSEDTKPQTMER
MC4R antagonist: human MC4R antagonism in cAMP assay; AID 540295; MC4R-expressing cells, MTII-stimulated cAMP, LANCE TR-FRET; inhibition, % at 6.5 µM; 360,000 compounds, 0.48% hits;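 active means inhibition above its plate's cutoff, the mean of tested wells on that plate plus 3 SD, cut at about 29% in these data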;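 further: 0% = Melanotan II alone and 100% = Melanotan II plus saturating MCL0020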
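System: U2OS-MC4R stable cell line; Technique: Eu-cAMP/anti-cAMP TR-FRET, emission 671 nm; Repeats: single well per compound; Also added: Melanotan II; Dosing: one concentration, 6.5 µM nominal; Schedule: 30-min compound, 1-h challenge, 1-h detection, room temperature.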
MC4R ag barr: activates human MC4R beta-arrestin recruitment | P32245 | U2OS MC4R beta-arrestin complementation, luminescence; percent of melanotan II response, DMSO zero | activation, % at 8.9 µM | 360,000 compounds, 0.98% hits | AID 540308;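 active means activation above a per-plate cutoff, the mean activation of sample wells on that plate plus 3 SD, cut at about 8% in these data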
MC4R barr conf: human MC4R beta-arrestin agonism confirmation; shares compounds with MC4R ag barr; U2OS MC4R beta-arrestin recruitment, luminescence; scaled DMSO 0%, Melanotan II 100%; activation, % at 8.9 µM; 2,400 compounds, 31% hits; AID 602192;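 active means mean activation across replicates above the hit cutoff set in the earlier primary screen, cut at about 8% in these data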
MOR-DOR barr ag: counter-screen for MC4R agonists: agonists of mu-delta opioid heterodimer; shares compounds with MC4R ag barr; U2OS PathHunter beta-arrestin, beta-gal luminescence; percent of deltorphin B response, DMSO zero; activation, % at 9.2 µM; 2,400 compounds, 5.8% hits; AID 602194;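 active means mean activation across replicates exceeds the hit threshold derived in the earlier primary screen, cut at about 18% in these data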;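 further: 100% = deltorphin B at 0.9 µM final and 0% = DMSO alone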
Active calls of the source: *; ? = inconclusive; . = no result given. An excerpt weighted towards active compounds, which were near 2.6% of everything screened.

SMILES | hiPSC survival | Exocytosis inh | Tb MetRS inh | ABCB6 inh MLPCN | MC4R antagonist | MC4R ag barr | MC4R barr conf | MOR-DOR barr ag
COc1ccc(CN(C(=O)Cn2nnc(-c3ccc(C)o3)n2)C(C(=O)NCC2CCCO2)c2ccco2)cc1 (stereo unspecified) | 0 | -12 | 0 | 98 | 9 | 1 | . | .
CCCCc1c(-c2cccc(F)c2)ncn1CCc1ccccc1OC | -1 | 35 | -1 | 114 | . | . | . | .
CCCCC(=O)Nc1cccc(NC(=S)NC(=O)COc2ccccc2Cl)c1 | -1 | 1 | 0 | 99 | 2 | 18* | 13* | 2
COc1ccc(NC(=O)CCC(=O)OCc2ccc(C(=O)Oc3ccc(Cl)cc3)cc2)cc1 | 0 | -1 | 0 | 105 | 6 | 3 | . | .
C=CCNC(=O)NC(=O)CSc1nc2cc([N+](=O)[O-])ccc2n1-c1cccc(C(F)(F)F)c1 | -1 | -1 | 0 | 93 | 7 | 11* | 3 | 6
CCC(=O)Nc1ccc(Cl)c(NC(=S)NC(=O)c2ccco2)c1 | -3 | -1 | -1 | 99 | -2 | -3 | . | .
COc1cc2nc(Nc3ccc(C)c(Cl)c3)nc(N)c2cc1OC | 0 | ? | 1 | 95 | 0 | 11* | 18* | 13
CN1CCN(c2nc(N3CCN(CCO)CC3)nc3ccccc23)CC1 | -3 | -2 | 0 | 94 | -5 | -2 | . | .
CSc1cccc(NC(=O)CN(c2ccc(C)cc2C)S(C)(=O)=O)c1 | 1 | 16 | -1 | 104 | 11 | 10* | -1 | 4
Cc1cc(C)cc(NC(=O)CSc2cc(C(=O)c3nccn3C)c3ccccc3n2)c1 | -1 | -10 | 0 | 103 | 14 | 9.8* | 3 | 8
Cc1c(C(=O)N2CCOCC2)c(S(=O)(=O)Nc2ccccc2)c(C)n1C | 0 | -22 | 0 | 98 | -7 | 0 | . | .
COc1ccc(-c2ccc3oc(-c4ccc(OC)cc4)c(C#CCO)c3c2)cc1 | -3 | -4 | -1 | 101 | 14 | 18* | 15* | 5
COc1cccc(-c2cnc3c(NC=O)cc(-c4ccc(N5CCN(C)CC5)cc4)cn23)c1 | -4 | 25 | 0 | 114 | -6 | 0 | . | .
Cc1ccc(NC(=O)CN(C)C(=O)CSc2ccccc2F)cc1 | -2 | 1 | 0 | 108 | 14 | 0 | . | .
Cc1ccc(C)c(NC(=O)c2cc(-c3ccccc3)nn2-c2ccccc2)c1 | -1 | 2 | -1 | 84 | 12 | 1 | . | .
O=C(Nc1nnc(CC(c2ccccc2)c2ccccc2)s1)c1ccco1 | -1 | -2 | 0 | 101 | 7 | 20* | 2 | 2
COc1ccccc1CN1CC(C(=O)NCC2(O)CCCCC2)CCC1=O (stereo unspecified) | -1 | -11 | 0 | 103 | 14 | 1 | . | .
Cc1cc(Cl)cc2sc(NC(=O)c3ccco3)nc12 | -4 | -1 | 1 | 103 | 8 | 11* | 0 | 3
C=C(C)c1cccc(C(C)(C)NC(=O)NCc2ccc(OC)cc2)c1 | -1 | -4 | -1 | 103 | 1 | 17* | 1 | 5
CSCC[C@H](NC(=O)C1CCN(S(=O)(=O)c2ccc(C)cc2C)CC1)c1nc2ccccc2[nH]1 | 1 | 6 | 0 | 98 | 27 | -1 | . | .
CCSc1nnc(-c2ccc(Cl)cc2)c2ccccc12 | 0 | 1 | 0 | 102 | 2 | 19* | -2 | 3
O=C(O)c1cccc(S(=O)(=O)N2CCCC(c3nc4c(nnn4Cc4ccc(F)cc4)c(=O)[nH]3)C2)c1 (stereo unspecified) | 0 | 1 | 0 | 101 | 10 | -1 | . | .
COc1cccc(CC2CC(=O)N(CCc3ccc4c(c3)OCO4)C2=O)c1 (stereo unspecified) | 0 | 3 | -1 | 93 | 0 | 0 | . | .
Nc1c(C(=O)NCc2ccc3c(c2)OCO3)nnn1Cc1ccc(Br)cc1 | 0 | -3 | -1 | 108 | -5 | 18* | 7 | 10
